Calls of active or inactive are those of the source. The calls are words filed in the database; no cut-off is given here.

System in one assay: not listed separately
The assay is described as follows: Antiinflammatory activity in human neutrophils assessed as inhibition of LPS-induced intracellular TNFalpha expression at 1 ug/mL after 3 hrs by flow cytometry. In kind it is functional, Neutrophil. On the set-up: scale not given: the % may be the effect or the level left. The procedure, abridged:
(§1)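 Neutrophils were isolated from human blood: spun at 250g for 20 min, and the platelet-rich layer was discarded. The lower layer was spun at 1800g, and the buffy coat was layered on histopaque and spun at 700g. RBCs were lysed and the cells washed with PBS. Cells were given LPS plus compound for 3 h in a CO2 incubator, permeabilised, stained 30 min in the dark with conjugated anti-TNF-α mAb, and read by flow cytometry.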
(In general: In flow cytometry, cells or beads pass a laser one at a time.)
As to `CCC(=O)O[C@H]1[C@H](OC(=O)CC)[C@H](OC(=O)CC)[C@@H](OC)[C@H](OC(=O)CC)[C@H]1OC(=O)CC`, the Activity is recorded as 30.79%. `CCCC(=O)O[C@@H]1[C@@H](O)[C@@H](O)[C@H](O)[C@H](O)[C@H]1OC`: the Activity is listed as 8.36%. For the compound `CO[C@H]1C(=O)[C@H]2OC(C)(C)O[C@H]2[C@@H]2OC(C)(C)O[C@@H]21`, the Activity was found to be 50.57%. Take `CO[C@@H]1[C@@H](OC(=O)c2ccccc2)[C@@H](OC(=O)c2ccccc2)[C@H](OC(=O)c2ccccc2)[C@H](OC(=O)c2ccccc2)[C@H]1OC(=O)c1ccccc1`: the Activity worked out at 51.71%.

As for `CCC(=O)O[C@@H]1[C@@H](O)[C@@H](O)[C@H](O)[C@H](O)[C@H]1OC`, the Activity stood at 20.91%. As for `C=CCO[C@H]1[C@H](OC)[C@H]2OC(C)(C)O[C@H]2[C@@H]2OC(C)(C)O[C@H]12`, the Activity was 34.98%. With `CO[C@H]1[C@H](OC)[C@H]2OC(C)(C)O[C@H]2[C@@H]2OC(C)(C)O[C@H]12`, the Activity was found to be 33.33%. As to `C=CCO[C@@H]1[C@@H](O)[C@@H](O)[C@H](O)[C@H](O)[C@H]1OC`, the Activity is 29.65%. In the case of `CO[C@@H]1[C@@H](O)[C@@H](O)[C@H](O)[C@H](O)[C@H]1OC`, the Activity is recorded as 39.16%. In the case of `CO[C@H]1[C@H](OC(C)=O)[C@@H](OC(C)=O)[C@@H](OC(C)=O)[C@H](O)[C@@H]1OC(C)=O`, the Activity was 1.14%. With `CO[C@H]1[C@H](Cl)[C@H]2OC(C)(C)O[C@H]2[C@@H]2OC(C)(C)O[C@@H]21`, the Activity is on record as 37.64%. With `CCCC(=O)O[C@H]1[C@H](OC)[C@H]2OC(C)(C)O[C@H]2[C@@H]2OC(C)(C)O[C@H]12`, the Activity is reported as 39.54%. As to `CCO[C@@H]1[C@@H](O)[C@@H](O)[C@H](O)[C@H](O)[C@H]1OC`, the Activity came to 36.5%. On to `CO[C@@H]1[C@@H](O)[C@@H](O)[C@H](O)[C@H](O)[C@H]1OC(=O)C(C)C`, for which the Activity is given as 17.85%.

For `CCCC(=O)O[C@H]1[C@H](OC(=O)CCC)[C@H](OC(=O)CCC)[C@@H](OC)[C@H](OC(=O)CCC)[C@H]1OC(=O)CCC`, the Activity worked out at 52.47%. On to `CO[C@@H]1[C@@H](O)[C@@H](O)[C@H](O)[C@H](O)[C@H]1OC(C)=O`, for which the Activity turned out to be 2.28%. For the compound `CO[C@H]1[C@H](O)[C@H]2OC(C)(C)O[C@H]2[C@@H]2OC(C)(C)O[C@@H]21`, the Activity is given as 13.09%. On to `CO[C@@H]1[C@@H](OC(C)=O)[C@@H](OC(C)=O)[C@H](O)[C@H](OC(C)=O)[C@H]1OC(C)=O`, for which the Activity was found to be 33.46%.

For `CO[C@H]1[C@H](OC(C)=O)[C@H]2OC(C)(C)O[C@H]2[C@@H]2OC(C)(C)O[C@H]12`, the Activity was determined as 42.58%. Still for that read-out and setting: the figure for `CO[C@H]1[C@H](OC(=O)C(C)C)[C@H]2OC(C)(C)O[C@H]2[C@@H]2OC(C)(C)O[C@H]12` is 20.65%; for `CCO[C@H]1[C@H](OC)[C@H]2OC(C)(C)O[C@H]2[C@@H]2OC(C)(C)O[C@H]12` it is 38.4%.

Consider `CO[C@@H]1[C@@H](OC(C)=O)[C@@H](OC(C)=O)[C@H](OC(C)=O)[C@H](OC(C)=O)[C@H]1OC(C)=O`, for which the Activity amounted to 33.46%.

Take `CO[C@H]1[C@H](O)[C@@H](O)[C@@H](O)[C@H](O)[C@@H]1O` [METHYLINOSITOL]: the Activity turned out to be 30.03%.

Turning to `CCC(=O)O[C@H]1[C@H](OC)[C@H]2OC(C)(C)O[C@H]2[C@@H]2OC(C)(C)O[C@H]12`, the Activity was determined as 32.14%.

System in a further assay: not listed separately
Put plainly: Antiinflammatory activity in human neutrophils assessed as inhibition of LPS-induced intracellular TNFalpha expression at 10 ug/mL after 3 hrs by flow cytometry. Format: functional, Neutrophil. On the set-up: scale not given: the % may be the effect or the level left. The method in brief:
as §1
`COc1ccc(C2CNC(=O)C2)cc1OC1CCCC1` (stereo not drawn) [ROLIPRAM]: the Activity is on record as 52.85%.

In another assay the test system is Neutrophil (Homo sapiens). The assay is described as follows: Antiinflammatory activity in human neutrophils assessed as inhibition of LPS-induced intracellular TNFalpha expression.
In the case of `CO[C@H]1C(=O)[C@H]2OC(C)(C)O[C@H]2[C@@H]2OC(C)(C)O[C@@H]21`, the result was Active. Regarding `CO[C@@H]1[C@@H](OC(=O)c2ccccc2)[C@@H](OC(=O)c2ccccc2)[C@H](OC(=O)c2ccccc2)[C@H](OC(=O)c2ccccc2)[C@H]1OC(=O)c1ccccc1`, the result was Active. As to `CCCC(=O)O[C@H]1[C@H](OC(=O)CCC)[C@H](OC(=O)CCC)[C@@H](OC)[C@H](OC(=O)CCC)[C@H]1OC(=O)CCC`, the outcome was Active.

Source of the values: ChEMBL document CHEMBL1153348, “Semi-synthetic analogs of pinitol as potential inhibitors of TNF-alpha cytokine expression in human neutrophils” (2009).
